hIAP activ: human IAP activators, primary screen, biochemical, luminescence, uHTS | purified human IAP, CDP-Star luminescence, 30 min; active compounds read high; 1 = vehicle-only enzyme, 0 = enzyme-free background | activation factor at 10 µM | Intestinal-type alkaline phosphatase (Homo sapiens), P09923 | actives 0.16% (n = 330,000) | AID 2524, 2010;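 active = activation factor of the enzyme at least 2-fold when tested at 20 µM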
Target sequence (P09923 whole entry, looked up): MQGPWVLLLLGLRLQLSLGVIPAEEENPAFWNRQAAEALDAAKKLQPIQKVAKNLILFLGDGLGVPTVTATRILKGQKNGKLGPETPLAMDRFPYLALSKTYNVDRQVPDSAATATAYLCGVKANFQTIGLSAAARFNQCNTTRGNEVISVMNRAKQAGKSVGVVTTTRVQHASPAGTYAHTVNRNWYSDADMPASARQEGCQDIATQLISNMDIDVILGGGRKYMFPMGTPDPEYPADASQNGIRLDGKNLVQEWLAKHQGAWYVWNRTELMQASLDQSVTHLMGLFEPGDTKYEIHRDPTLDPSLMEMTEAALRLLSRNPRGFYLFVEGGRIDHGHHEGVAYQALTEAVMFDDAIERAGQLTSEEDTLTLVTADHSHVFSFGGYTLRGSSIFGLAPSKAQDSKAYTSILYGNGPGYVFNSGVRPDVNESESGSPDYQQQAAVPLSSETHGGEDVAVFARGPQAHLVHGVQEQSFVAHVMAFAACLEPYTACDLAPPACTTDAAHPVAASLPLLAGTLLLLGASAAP
bIAP inhibitor: bovine intestinal alkaline phosphatase inhibitors, primary screen, selectivity assay for TNAP inhibitor project, biochemical, bovine IAP, CDP-star luminescence | alkaline phosphatase, intestinal [Bos taurus] | purified bovine IAP, 30 min | inhibition, % at 20 µM | 190,000 tested, under 10 active;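 active = over 50% inhibition of intestinal alkaline phosphatase at 20 µM in the single-dose screen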
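Assay system – bovine IAP enzyme · Quantity – bovine IAP at 1/65,000,000 final dilution · Detection – CDP-star luminescence signal · Times – 30 min reaction at room temperature · Also added – CDP-star substrate at 30 µM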
hIAP inh: human IAP inhibitors, primary screen, biochemical, luminescence, uHTS. Intestinal-type alkaline phosphatase (Homo sapiens), P09923. purified IAP, CDP-Star luminescence, 30 min. inhibition, % at 10 µM. actives 0.12% (n = 330,000). AID 2544, 2010;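 active = inhibition reaching a set limit with compound at 10 µM in the primary screen, cut at about 35% in these data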;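 also: plate controls were DMSO wells with enzyme for no effect and no-enzyme buffer wells for full effect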
mIAP block: inhibitors of mouse IAP, primary screen, biochemical, luminescence, uHTS. inhibition, % at 10 µM. purified mouse IAP, CDP-Star luminescence, 30 min. AID 2806, 2010. actives 0.2% (n = 330,000);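 active = inhibition of at least 40% at 10 µM in the primary screen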;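 also: plate controls were DMSO with enzyme for no effect and no enzyme wells for full effect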
bIAP act: bovine intestinal alkaline phosphatase activators, primary screen, biochemical, bovine IAP, CDP-star luminescence; alkaline phosphatase, intestinal [Bos taurus]; purified bovine IAP, 30 min; active compounds read high; fold of DMSO-control signal, blank-subtracted; AID 1016, 2008; activation factor at 20 µM; actives 0.17% (n = 200,000);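 active = activation factor of 2 or more at 20 µM, a signal rise over negative controls twice the positive control's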
mIAP activ: activators of mouse IAP, primary screen, biochemical, luminescence, uHTS; actives 0.24% (n = 330,000); activation factor at 10 µM; muIAP, CDP-Star luminescence, 30 min; active compounds read high; 1 = vehicle-only enzyme signal, 0 = enzyme-free wells; intestinal alkaline phosphatase [Mus musculus];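 active = activation factor of at least 2 at 20 µM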
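System: mouse IAP enzyme. Reagent: CDP-Star chemiluminescent phosphatase substrate. Benchmarks: DMSO wells, no-enzyme wells. Times: 30 min enzyme-substrate-compound incubation at room temperature. Detection: luminescence from enzymatic CDP-Star hydrolysis. Doses: test compounds delivered from DMSO solution.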
hIAP act confirm: human IAP activators, confirmation, biochemical, luminescence, single concentration, uHTS hits. AID 434926, 2010. actives 10% (n = 880). purified IAP, CDP-Star luminescence, 30 min; active compounds read low. shares compounds with hIAP activ. activation (%Activity, negative = activation), % at 8.3 µM;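 active = at least twofold enzyme activation in any of six single-dose repeats, which the averaged readout prints as negative percent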
mIAP inh conf: inhibitors of mouse IAP, confirmation, biochemical, luminescence, single concentration; shares compounds with mIAP block; purified mouse IAP, CDP-Star luminescence, 30 min; inhibition, % at 10 µM; actives 4.7% (n = 11,000);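 active = inhibition of at least 40% at 10 µM in either of the two replicates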;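 also: plate controls were DMSO wells with enzyme for no effect and buffer wells lacking enzyme for full effect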
* marks the source's active call; other numbers are inactive results; i = inactive; nt = no result shown. This is a sample that favours compounds with a hit; in the whole collection about 0.77% have one here.

SMILES	hIAP activ	bIAP inhibitor	hIAP inh	mIAP block	bIAP act	mIAP activ	hIAP act confirm	mIAP inh conf
O=C(Nc1cccc(-c2cccc(Cl)c2)c1)C1CCN(CC2CCOC2)CC1 (stereo not drawn)	4.1*	nt	-311	-202	nt	3*	-26	-132
CCOc1ccccc1N1CCN(S(=O)(=O)c2ccc3c4c(cccc24)C(=O)N3)CC1	1.1	6	-10	59*	0.9	0.41	nt	56*
CCCCOc1cccc(C2/C(=C(\O)c3ccc4c(c3)OCCO4)C(=O)C(=O)N2CCN2CCOCC2)c1 (stereo not drawn)	0.58	nt	42*	-1	nt	1	-91*	nt
CN(C)c1ccc2nc3c(=O)[nH]c(=O)nc-3n(CC(O)C(O)C(O)CO)c2c1 (stereo not drawn)	0.48	nt	52*	41*	nt	0.59	-87*	46*
O=c1oc2ccccc2c2oc3cc(O)c(O)cc3c12	0.3	nt	70*	58*	nt	0.42	24	67*
CC[C@]12c3[nH]c4cc(CCC(=O)N(C)C)ccc4c3CCN1C(=O)[C@@H](CC(=O)NCC13CC4CC(CC(C4)C1)C3)C[C@@H]2C(=O)N1CCN(C(=O)c2ccco2)CC1	nt	nt	nt	-1	nt	1	nt	nt
Cc1ccc(C)c(CN2CCC(CNC(=O)Nc3ccc(Cl)cc3)CC2)c1	1.3	nt	-34	-172	nt	2.7*	nt	-123
COc1ccc(C2CC(c3ccccc3Cl)=NN2c2ccc(S(N)(=O)=O)cc2)cc1 (stereo not drawn)	nt	nt	nt	-122	nt	2.2*	nt	-118
O=C(CSc1nnc(COc2ccccc2Cl)o1)Nc1ccccc1	1	nt	0	13	nt	0.87	nt	nt
CC(NC(=O)Nc1ccc(Cl)cc1)c1ccc2c(c1)OCO2 (stereo not drawn)	1.1	nt	-14	-184	nt	2.8*	nt	-153
CCc1ccccc1NC(=O)Nc1ccc(F)cc1	1.1	12	-10	-22	0.9	1.2	nt	nt
COC(=O)C1=C(CS(=O)(=O)c2cc(Cl)ccc2OC)NC(=O)NC1c1ccc(O)c(OC)c1 (stereo not drawn)	0.87	nt	13	10	nt	0.9	nt	nt
Cc1ccc2nc3c(cc(C#N)c(=O)n3CC3CCCO3)c(=O)n2c1 (stereo not drawn)	nt	-24	nt	nt	1.2	nt	nt	nt
CN1CCc2c(sc3nc(NN)n(Cc4ccccc4)c(=O)c23)C1	1.7	nt	-70	18	nt	0.82	nt	nt
C=CCSC1=N/C(=C\C=C\c2ccco2)C(=O)S1	1	4	-2	53*	1	0.47	nt	65*
O=C(Nc1ccccc1)NC1CC2CCC(C1)N2Cc1nnnn1Cc1ccc2c(c1)OCO2 (stereo not drawn)	1.2	-85	-17	-149	1.8	2.5*	nt	-123
CC(Cc1cccs1)NC(=S)Nc1ccccc1 (stereo not drawn)	0.91	5	9	-10	1	1.1	nt	nt
CCOC(=O)c1sc(N=NC2=C(O)CC(C)(C)CC2=O)c(C(=O)OCC)c1C	1.2	-10	-25	-297	1.1	4*	nt	-210
COc1ccc(CC(=O)NNC(=O)c2cc(C)[nH]n2)cc1	1.4	nt	-43	21	nt	0.79	nt	nt
CSc1nc(-c2ccco2)nn1S(=O)(=O)c1ccccc1	0.91	9	9	1	0.9	0.99	nt	nt
C=CCN=c1scc(-c2ccco2)n1/N=C/c1ccc(O)c(O)c1O	0.92	nt	8	59*	nt	0.41	nt	68*
CCN1CCN(c2ccc(S(=O)(=O)N3CCOCC3)cc2NC(=O)c2ccc(F)cc2Cl)CC1	0.96	nt	4	-4	nt	1	nt	nt
Cc1cc(Cn2nc(-c3ccccc3)cc2C(=O)NCc2cccc(C(F)(F)F)c2)on1	0.95	nt	5	-228	nt	3.3*	nt	-125
COc1ccc(/C=C2/C(=O)N(c3ccccc3)N=C2C)cc1OC	1.2	nt	-25	5	nt	0.95	nt	nt
O=C(/C=C/c1ccc(O)c(O)c1)NC(=O)c1ccccc1O	0.43	nt	57*	48*	nt	0.52	-8	59*
SMILES	hIAP activ	bIAP inhibitor	hIAP inh	mIAP block	bIAP act	mIAP activ	hIAP act confirm	mIAP inh conf
CC(C)(C)c1ccc(NC(=O)NC2CCCc3ccccc32)cc1 (stereo not drawn)	1.4	nt	-42	i	nt	6.2*	nt	-253
Cc1nc2ccccn2c1C(=O)NNC(=S)Nc1ccc(Cl)cc1	0.93	4	7	13	1	0.87	nt	nt
Cc1ccc(C)c(CN2CCC(CNC(=O)Nc3ccc(F)c(Cl)c3)CC2)c1	1.5	nt	-54	-235	nt	3.4*	nt	-98
Nc1ncnc2oc(-c3ccco3)c(-c3ccco3)c12	0.86	8	14	71*	0.9	0.29	nt	75*
O=C(Nc1ccccc1Cl)C1CCN(Cc2cnn(-c3ccccc3)c2-n2cccc2)CC1	1	-44	-1	8	1.4	0.92	nt	nt
CCc1ccc(-n2c(SCC(=O)Nc3cc(C)[nH]n3)nc3[nH]ncc3c2=O)cc1	2.2*	-63	-118	6	1.6	0.94	-5	nt

Screening data as filed in PubChem BioAssay.
